Assays:
[1] = Dose that produces lethality in 50% (LD50) of male and female carworth farms CF-1 strain mice weighing 16-25 g oral (po) route of administration; type: ADME, organism-based; settings: both, CF-1, mouse, in vivo
Procedure, shortened: (§1)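 Four mice per dose level. Drug dissolved in distilled water and suspended in 0.5% carboxymethylcellulose or 0.5% gelatin, with pH adjusted by 1 N HCl or 1 N NaOH where the drug tolerated it. Doses logarithmically spaced, given orally or intraperitoneally. Mice observed 7 days after dosing. LD50 derived by the Bliss method, expressed in mg/kg.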

[2] = Lethality in 50% (LD50) of male and female CF-1 strain mice weighing 16-25g, intraperitoneal administration; type: ADME, organism-based; settings: both, CF-1, mouse, in vivo, ip; procedure, shortened: as §1
Rattus norvegicus [3] = assay: Blood sugar lowering (hypoglycemic activity) in the glucose-primed rat at a dose of 100 mg/kg; Decrease in blood sugar level.; type: functional
Procedure, shortened: (§2)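 Male Sprague–Dawley rats, 140–150 g, groups of six, fasted 16 h. Each rat got 100 mg glucose s.c. in 0.5 mL isotonic NaCl, then the test agent at once orally as an aqueous carboxymethylcellulose suspension (0.5 mL); controls got vehicle. At 2 h, under light ether, blood was taken by cardiac puncture. Glucose was read by Autoanalyzer (Hoffman method). Values are percent difference from vehicle controls.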

Rattus norvegicus [4] = assay: Compound was evaluated for the blood sugar lowering (hypoglycemic activity) in the glucose-primed rat at a dose of 100 mg/kg; Increase in blood sugar level; type: functional; procedure, shortened: as §2
Rattus norvegicus [5] = assay: Compound was evaluated for the blood sugar lowering (hypoglycemic activity) in the glucose-primed rat at a dose of 100 mg/kg; type: functional; procedure, shortened: as §2
Rattus norvegicus [6] = assay: Evaluated in alloxanized, diabetic rat for the percentage reduction in blood glucose level as compared to pretreatment blood glucose values at a dose of 100 mg of free base / kg body weight administered orally.; type: functional
Procedure, shortened: (§3)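 Three days later, rats positive for urine glucose (reagent strip) formed groups of six. Tail-vein blood was taken before oral dosing and again at 5 h. Percent reduction is versus pretreatment glucose.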

[7] = Lethal dose required to produce 50% lethality in male and female carworth farms CF-1 strain mice weighing 16-25 g administered orally; settings: both, CF-1, in vivo, po
Rattus norvegicus [8] = assay: Evaluated in alloxanized, diabetic rat for the percentage reduction in blood glucose level as compared to pretreatment blood glucose values at a dose of 200 mg of free base / kg body weight administered orally.; type: functional; procedure, shortened: as §3
Rattus norvegicus [9] = assay: Evaluated in glucose-primed, fasted rat for the percentage reduction in blood glucose level after 2 hr as compared to control groups at a dose of 100 mg of free base / kg body weight administered orally; type: functional; procedure, shortened: as §2
Monkey [10] = assay: Evaluated in normal, fasted monkey for the percentage reduction in blood glucose level as compared to pretreatment blood glucose values at a dose of 150 mg of free base / kg body weight administered orally; type: functional, Cercopithecidae
Procedure, shortened: (§4)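 Male and female rhesus monkeys (2–3 kg) were food-deprived, with water, for 18 h. Pretreatment blood was taken from the popliteal vein. Dosing was oral by stomach tube, with repeat sampling 5 h post-dose. Results are percent reduction in blood glucose relative to pretreatment values.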

Rattus norvegicus [11] = assay: Evaluated in glucose primed, adrenalectomized rat for the percentage reduction in blood glucose level as compared to pretreatment blood glucose values at a dose of 25 mg of free base / kg body weight administered orally
Cavia porcellus [12] = assay: Evaluated in normal, fasted guinea pig for the percentage reduction in blood glucose level after 5 hr as compared to pretreatment blood glucose values at a dose of 100 mg of free base / kg body weight administered orally; type: functional
Procedure, shortened: (§5)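 Male and female Hartley guinea pigs, 450–500 g, were food-deprived (water allowed) 18 h and split by sex into groups of four. A zero-time blood sample was taken by cardiac puncture, then drug was given, and blood was drawn again 5 h later. Percent reduction in blood glucose is relative to pretreatment values.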

Rattus norvegicus [13] = assay: Evaluated in glucose-primed, fasted rat for the percentage reduction in blood glucose level after 2 h as compared to control groups at a dose of 25 mg of free base / kg body weight administered orally; type: functional; procedure, shortened: as §2
[14] = Lethal dose required to produce 50% lethality in male and female carworth farms CF-1 strain mice weighing 16-25 g administered intraperitoneally; settings: both, CF-1, rat, in vivo, ip
Rattus norvegicus [15] = assay: Evaluated in glucose-primed, fasted rat for the percentage reduction in blood glucose level after 2 hr as compared to control groups at a dose of 50 mg of free base / kg body weight administered orally; type: functional; procedure, shortened: as §2
[16] = Dose that produces lethality in 50% (LD50) of male and female carworth farms CF-1 strain mice weighing 16-25 g intraperitoneal (ip) route of administration; type: ADME, organism-based; settings: both, CF-1, mouse, in vivo; procedure, shortened: as §1
Rattus norvegicus [17] = assay: Evaluated for the blood sugar lowering (hypoglycemic activity ) in the glucose-primed rat at a dose of 100 mg/kg; type: functional; procedure, shortened: as §2
Rattus norvegicus [18] = assay: Compound was evaluated for the blood sugar lowering (hypoglycemic activity ) in the glucose-primed rat at a dose of 50 mg of base/kg; type: functional; procedure, shortened: as §2
Rattus norvegicus [19] = assay: Evaluated in alloxanized, diabetic rat for the percentage reduction in blood glucose level after 5 hr as compared to pretreatment blood glucose values at a dose of 100 mg of free base / kg body weight administered orally; type: functional; procedure, shortened: as §3
Cavia porcellus [20] = assay: Evaluated in normal, fasted guinea pig for the percentage reduction in blood glucose level after 5 hr as compared to pretreatment blood glucose values at a dose of 25 mg of free base / kg body weight administered orally; type: functional; procedure, shortened: as §5
Monkey [21] = assay: Evaluated in normal, fasted monkey for the percentage reduction in blood glucose level after 5 hr as compared to pretreatment blood glucose values at a dose of 10 mg of free base / kg body weight administered orally; type: functional, Cercopithecidae; procedure, shortened: as §4

Row | SMILES | LD50 [1] | LD50 [2] | Change (Rattus norvegicus [3]) | also measured
1 | Cc1cccc(/N=C(\Nc2ccc(OCCN(C(C)C)C(C)C)cc2)c2ccccc2)c1C | 1000 mg/kg | 360 mg/kg | 23.2% | 
2 | CN/C(=N/c1ccc(OCCN(C(C)C)C(C)C)cc1)c1ccccc1 | 500 mg/kg | 112 mg/kg |  | Change (Rattus norvegicus [4]): 13.1%
3 | CC(C)N(CCOc1ccc(N/C(=N\c2ccc(Cl)cc2)c2ccccc2)cc1)C(C)C | 1000 mg/kg | 1000 mg/kg | 31% | 
4 | CC(C)N(CCOc1ccc(N/C(=N\C2CCCCC2)c2ccccc2)cc1)C(C)C | 373 mg/kg | 137 mg/kg | 9.8% | 
5 | C=CC/N=C(\Nc1ccc(OCCN(C(C)C)C(C)C)cc1)c1ccccc1 | 653 mg/kg | 125 mg/kg | 15% | 
6 | CC(C)CN/C(=N/c1ccc(OCCN(C(C)C)C(C)C)cc1)c1ccccc1 | 360 mg/kg | 80 mg/kg | 22.8% | 
7 | CCN(CC)CCOc1ccc(N/C(=N\c2ccccc2)c2ccccc2)cc1.O=C(O)C(=O)O | 687 mg/kg | 100 mg/kg | 6.8% | 
8 | CN(CCOc1ccc(N/C(=N\c2ccccc2)c2ccccc2)cc1)c1ccccc1 | 1000 mg/kg | 587 mg/kg | 10.3% | 
9 | Br.c1ccc(/N=C(\Nc2ccc(OCCN3CCOCC3)cc2)c2ccccc2)cc1 | 715 mg/kg | 400 mg/kg |  | Change (Rattus norvegicus [5]): 0%
10 | Br.CCN/C(=N/c1ccc(OCCN(C(C)C)C(C)C)cc1)c1ccccc1 | 687 mg/kg | 100 mg/kg | 6.8% | 
11 | COc1ccc(N/C(=N/c2ccc(OCCN(C(C)C)C(C)C)cc2)c2ccccc2)cc1.Cl | 687 mg/kg | 160 mg/kg | 33.5% | 
12 | CC(C)N(CCOc1ccc(N/C(=N\c2ccccc2)c2ccc(Cl)cc2)cc1)C(C)C.Cl | 1000 mg/kg | 400 mg/kg | 3.2% | 
13 | Br.c1ccc(/N=C(\Nc2ccc(OCCN3CCCCC3)cc2)c2ccccc2)cc1 | 467 mg/kg | 142 mg/kg |  | Change (Rattus norvegicus [4]): 5.2%
14 | CC(C)N(CCOc1ccc(N/C(=N\c2ccc(Cl)cc2)c2ccccc2)cc1)C(C)C.Cl |  |  | 30.9% | Reduction (Rattus norvegicus [6]): 7.4%; LD50 [7]: 1000 mg/kg; Reduction (Rattus norvegicus [8]): 28.8%; Reduction (Rattus norvegicus [9]): 30.9%; Reduction (Monkey [10]): 35%; Reduction (Rattus norvegicus [11]): 31.4%; Reduction (Cavia porcellus [12]): 14%; Reduction (Rattus norvegicus [13]): 18.8%; LD50 [14]: 1000 mg/kg; Reduction (Rattus norvegicus [15]): 23.5%
15 | CC(C)N(CCSc1ccc(N/C(=N\c2ccccc2)c2ccccc2)cc1)C(C)C.Cl | 400 mg/kg | 285 mg/kg | 35.6% | 
16 | COc1ccc(/C(=N\c2ccc(OCCN3CCCC3)cc2)Nc2ccccc2)cc1.Cl |  |  | 14% | 
17 | CC(C)N(CCCOc1ccc(N/C(=N\c2ccc(Cl)cc2)c2ccccc2)cc1)C(C)C.Cl | 1000 mg/kg | 187 mg/kg | 18.3% | 
18 | Br.COc1ccc(N/C(=N/c2ccc(OCCCN3CCCC3)cc2)c2ccccc2)cc1 | 400 mg/kg | 108 mg/kg | 25.7% | 
19 | Br.COc1ccc(N/C(=N/c2ccc(OCCN3CCCC3)cc2)c2ccccc2)cc1 | 900 mg/kg | 148 mg/kg | 35% | 

Row | SMILES | LD50 [1] | LD50 [2] | Change (Rattus norvegicus [3]) | also measured
20 | CCCCN(CCCC)CCCOc1ccc(N/C(=N\c2ccccc2)c2ccccc2)cc1.Cl | 867 mg/kg | 148 mg/kg | 10.9% | 
21 | Br.c1ccc(CN(CCOc2ccc(N/C(=N\c3ccccc3)c3ccccc3)cc2)Cc2ccccc2)cc1 |  |  |  | Change (Rattus norvegicus [5]): 0%
22 | Br.CC(C)N(CCOc1ccc(N/C(=N\c2ccc(F)cc2)c2ccccc2)cc1)C(C)C | 630 mg/kg | 143 mg/kg | 26% | 
23 | COc1ccc(N/C(=N/c2ccc(OCCCN(C(C)C)C(C)C)cc2)c2ccccc2)cc1.Cl | 450 mg/kg | 108 mg/kg | 34.1% | 
24 | CCCCN(CCCC)CCOc1ccc(N/C(=N\c2ccccc2)c2ccccc2)cc1.Cl | 800 mg/kg | 160 mg/kg | 22.5% | 
25 | CC(C)N(CCc1ccc(/C(=N\c2ccccc2)Nc2ccccc2)cc1)C(C)C.Cl | 587 mg/kg |  | 32.4% | LD50 [16]: 160 mg/kg
26 | CC(C)N(CCOc1ccc(N/C(=N\c2ccc(Cl)c(Cl)c2)c2ccccc2)cc1)C(C)C.Cl | 1000 mg/kg | 400 mg/kg | 13.8% | 
27 | Cl.c1ccc(/N=C(\Nc2ccc(SCCN3CCCC3)cc2)c2ccccc2)cc1 | 587 mg/kg | 200 mg/kg | 12.5% | 
28 | Br.CN(C)CCOc1ccc(N/C(=N\c2ccccc2)c2ccccc2)cc1 | 500 mg/kg | 112 mg/kg |  | Change (Rattus norvegicus [4]): 13.1%
29 | Br.c1ccc(/N=C(\Nc2ccc(OCCCN3CCCC3)cc2)c2ccccc2)cc1 | 543 mg/kg | 125 mg/kg | 23.5% | 
30 | CC(C)N(CCOc1ccccc1/N=C(/Nc1ccccc1)c1ccccc1)C(C)C.Cl | 840 mg/kg | 253 mg/kg | 18.3% | 
31 | COc1ccc(/C(=N\c2ccc(OCCN(C(C)C)C(C)C)cc2)Nc2ccccc2)cc1.Cl | 475 mg/kg | 140 mg/kg | 18.5% | 
32 | Br.COc1ccc(N/C(=N/c2ccc(OCCCN3CCCC3)cc2)c2ccc(C)cc2)cc1 | 400 mg/kg | 43 mg/kg | 12.6% | 
33 | CC(C)N(CCOc1ccc(N/C(=N\c2cccc(C(F)(F)F)c2)c2ccccc2)cc1)C(C)C.Cl | 1000 mg/kg | 400 mg/kg |  | Change (Rattus norvegicus [17]): 0%
34 | CC(C)N(CCOc1ccc(N/C(=N\Cc2ccccc2)c2ccccc2)cc1)C(C)C.Cl | 450 mg/kg | 187 mg/kg |  | Change (Rattus norvegicus [5]): 0%
35 | Br.CN(CCOc1ccc(N/C(=N\c2ccccc2)c2ccccc2)cc1)Cc1ccccc1 | 500 mg/kg | 233 mg/kg | 15.9% | 
36 | CC(C)N(CCOc1cccc(N/C(=N\c2ccccc2)c2ccccc2)c1)C(C)C.Cl | 240 mg/kg | 107 mg/kg |  | Change (Rattus norvegicus [18]): 28.1%
37 | CCCCNC(=N)NC(=N)N [BUFORMIN] |  |  |  | LD50 [7]: 500 mg/kg; Reduction (Rattus norvegicus [9]): 0%; LD50 [14]: 140 mg/kg
38 | N=C(N)NC(=N)NCCc1ccccc1 [PHENFORMIN] |  |  |  | Reduction (Rattus norvegicus [9]): 0%; Reduction (Rattus norvegicus [19]): 62%; Reduction (Cavia porcellus [20]): 46%; Reduction (Monkey [21]): 50%

From ChEMBL document CHEMBL1122033, “Chemistry and hypoglycemic activity of N-[[(Dialkylamino)alkoxy]phenyl]benzamidines” (J Med Chem, 1982)
